Experiments:
[1] = test system: A549; assay: Cytotoxicity against human A549 cells transfected with NF-kappaB assessed as reduction of cell viability relative to control; assay type: cell-based; parameters: concentration or dose not given beside the values
[2] = test system: A549; assay: Cytotoxicity against human A549 cells after 48 hrs by MTT assay; assay type: functional, cell-based
Procedure, shortened: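 A549 cells grown in RPMI with 5% FBS and 1% penicillin-streptomycin. Seeded at 4000 cells/well, attached overnight, then exposed to compound at 0.01–100 µmol for 48 h. MTT added for 4 h, formazan dissolved in DMSO, absorbance read at 570 nm. Mean of at least three independent experiments, each in triplicate.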

[3] = Inhibition of TNF-alpha-induced NF-kappaB (unknown origin) activation transfected in human A549 cells after 7 hrs by bright-glo luciferase reporter gene assay; assay type: cell-based
Procedure, shortened: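 A549 cells co-transfected with pNF-κB-Luc and pSV-β-galactosidase (internal control) using lipofectamine. Medium changed at 6 h, cells cultured a further 6 h, then given TNF-α 15 ng/ml and compound together for 7 h. Read-out is Bright-Glo luciferase, corrected for background and viability and expressed relative to TNF-α-only cells. IC50 from a variable-slope sigmoidal fit.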

[4] = Chemical stability in simulated gastric fluid assessed as compound remaining at 5 mg/ml at pH 2 measured at 8 hrs by HPLC analysis; assay type: physicochemical; conditions: read-out: Stability
Procedure, shortened: (§1)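 Stability in simulated gastric fluid, HCl buffer pH 2, 37 °C in a water bath. Compound stock is 5 mg/ml in THF, diluted 1:10 into buffer. Samples were taken at 0, 2, 5, 8 and 12 h, diluted with ACN and analysed by HPLC. % remaining = peak area at each time / peak area at 0 min × 100.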

[5] = Metabolic stability in 80% human plasma assessed as compound remaining at 5 mg/ml measured at 15 mins by HPLC analysis; assay type: ADME, cell-free; conditions: read-out: Stability
Procedure, shortened: (§2)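 Human plasma at 80%, diluted with isotonic phosphate buffer pH 7.4, 37 °C in a water bath. Compound stock is 5 mg/ml in THF, diluted 1:10 into the plasma. Samples were taken at 0, 15, 30, 60 and 120 min, quenched in ACN, centrifuged 5 min, and the supernatant analysed by HPLC for ester remaining.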

[6] = Metabolic stability in 80% human plasma assessed as compound remaining at 5 mg/ml measured at 30 mins by HPLC analysis; assay type: ADME, cell-free; conditions: read-out: Stability; procedure, shortened: as §2
[7] = Chemical stability in simulated gastric fluid assessed as compound remaining at 5 mg/ml at pH 2 measured at 12 hrs by HPLC analysis; assay type: physicochemical; conditions: read-out: Stability; procedure, shortened: as §1
[8] = Metabolic stability in 80% human plasma assessed as compound remaining at 5 mg/ml measured at 120 mins by HPLC analysis; assay type: ADME, cell-free; conditions: read-out: Stability; procedure, shortened: as §2
[9] = Chemical stability in simulated gastric fluid assessed as compound remaining at 5 mg/ml at pH 2 measured at 2 hrs by HPLC analysis; assay type: physicochemical; conditions: read-out: Stability; procedure, shortened: as §1
[10] = target: T1, Inhibitor of nuclear factor kappa-B kinase subunit beta (Homo sapiens, UniProt O14920); assay: Inhibition of FLAG-tagged human recombinant IKKbeta phosphorylation expressed in baculovirus infected insect Sf9 cells after 1 hr by luminescence assay
T1 sequence (O14920 whole entry): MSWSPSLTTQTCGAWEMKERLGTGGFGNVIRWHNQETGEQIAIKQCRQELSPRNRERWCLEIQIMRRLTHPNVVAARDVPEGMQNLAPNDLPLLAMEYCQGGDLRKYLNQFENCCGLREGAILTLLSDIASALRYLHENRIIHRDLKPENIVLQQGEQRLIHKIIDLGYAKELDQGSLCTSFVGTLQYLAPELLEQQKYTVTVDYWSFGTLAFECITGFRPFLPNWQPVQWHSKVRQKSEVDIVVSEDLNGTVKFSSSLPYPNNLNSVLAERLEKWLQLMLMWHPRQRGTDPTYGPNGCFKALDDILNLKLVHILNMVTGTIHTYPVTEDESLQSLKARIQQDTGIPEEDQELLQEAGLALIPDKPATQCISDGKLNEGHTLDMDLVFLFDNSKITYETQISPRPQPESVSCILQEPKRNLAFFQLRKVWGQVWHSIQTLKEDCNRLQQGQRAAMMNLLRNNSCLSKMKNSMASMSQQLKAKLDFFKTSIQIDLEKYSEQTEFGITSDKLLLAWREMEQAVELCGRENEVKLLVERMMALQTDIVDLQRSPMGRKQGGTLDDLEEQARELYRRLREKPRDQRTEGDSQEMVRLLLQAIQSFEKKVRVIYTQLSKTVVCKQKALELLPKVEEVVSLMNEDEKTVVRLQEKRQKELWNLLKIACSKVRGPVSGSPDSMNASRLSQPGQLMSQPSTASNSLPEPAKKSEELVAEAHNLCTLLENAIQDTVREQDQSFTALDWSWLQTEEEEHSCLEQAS
Procedure, shortened: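 Kinase reaction ran 1 h at room temperature with bacterially expressed GST-IkBα substrate and 500 nmol ATP, in 25 mmol/l HEPES pH 7.5, 10 mmol/l Mg acetate, 1 mmol DTT, 0.01% BSA and 0.01% Tween20. Stopped with equal volume Kinase-Glo, 10 min RT, then luminescence of remaining ATP read.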

[11] = Metabolic stability in 80% human plasma assessed as compound remaining at 5 mg/ml measured at 60 mins by HPLC analysis; assay type: ADME, cell-free; conditions: read-out: Stability; procedure, shortened: as §2
[12] = Chemical stability in simulated gastric fluid assessed as compound remaining at 5 mg/ml at pH 2 measured at 5 hrs by HPLC analysis; assay type: physicochemical; conditions: read-out: Stability; procedure, shortened: as §1

| SMILES | IC50 [3] [µmol] | Activity [1] [%] | IC50 [2] [µmol] | also measured |
| --- | --- | --- | --- | --- |
| CC1(C)C[C@@H](O)[C@]2(C(=O)O)CC[C@]3(C)C(=CC[C@@H]4[C@@]5(C)CC[C@H](O)C(C)(C)[C@@H]5CC[C@]43C)[C@@H]2C1 | > 10 | < 5 | > 10 |  |
| CC(C)=CC(=O)O[C@@H]1CC(C)(C)C[C@H]2C3=CC[C@@H]4[C@@]5(C)CCC(=O)C(C)(C)[C@@H]5CC[C@@]4(C)[C@]3(C)CC[C@@]12C(=O)O | 1.56 | < 5 | 1.19 |  |
| CC1(C)C[C@@H](OC(=O)c2ccccc2Cl)[C@]2(C(=O)O)CC[C@]3(C)C(=CC[C@@H]4[C@@]5(C)CCC(=O)C(C)(C)[C@@H]5CC[C@]43C)[C@@H]2C1 | > 10 | < 5 | > 10 |  |
| COC(=O)[C@@]12CC[C@]3(C)C(=CC[C@@H]4[C@@]5(C)CC[C@H](O)C(C)(C)[C@@H]5CC[C@]43C)[C@@H]1CC(C)(C)C[C@H]2O | > 10 | < 5 | > 10 |  |
| C/C=C(\C)C(=O)O[C@@H]1CC(C)(C)C[C@H]2C3=CC[C@@H]4[C@@]5(C)CC/C(=N\O)C(C)(C)[C@@H]5CC[C@@]4(C)[C@]3(C)CC[C@@]12C(=O)O | > 10 | < 5 | > 10 |  |
| CC(C)=CC(=O)O[C@@H]1CC(C)(C)C[C@H]2C3=CC[C@@H]4[C@@]5(C)CC/C(=N\O)C(C)(C)[C@@H]5CC[C@@]4(C)[C@]3(C)CC[C@@]12C(=O)O | > 10 | < 5 | > 10 |  |
| COC(=O)[C@@]12CC[C@]3(C)C(=CC[C@@H]4[C@@]5(C)CCC(=O)C(C)(C)[C@@H]5CC[C@]43C)[C@@H]1CC(C)(C)C[C@H]2O | > 10 | < 5 | > 10 |  |
| CC1(C)C[C@@H](O)[C@]2(C(=O)O)CC[C@]3(C)C(=CC[C@@H]4[C@@]5(C)CCC(=O)C(C)(C)[C@@H]5CC[C@]43C)[C@@H]2C1 | 6.42 | < 5 | > 10 |  |
| CC1(C)C[C@@H](OC(=O)c2ccccc2)[C@]2(C(=O)O)CC[C@]3(C)C(=CC[C@@H]4[C@@]5(C)CCC(=O)C(C)(C)[C@@H]5CC[C@]43C)[C@@H]2C1 | > 10 | < 5 | > 10 |  |
| C/C=C(/C)C(=O)O[C@@H]1CC(C)(C)C[C@H]2C3=CC[C@@H]4[C@@]5(C)CCC(=O)C(C)(C)[C@@H]5CC[C@@]4(C)[C@]3(C)CC[C@@]12C(=O)O [LANTADENE A] | 1.06 | < 5 | 2.84 |  |
| C/C=C(/C)C(=O)O[C@@H]1CC(C)(C)C[C@H]2C3=CC[C@@H]4[C@@]5(C)CC[C@H](O)C(C)(C)[C@@H]5CC[C@@]4(C)[C@]3(C)CC[C@@]12C(=O)O [Reduced Lantadene A] | 0.98 | < 5 | 0.79 | IC50 [10]: 2.62 µmol |
| CC(C)=CC(=O)O[C@@H]1CC(C)(C)C[C@H]2C3=CC[C@@H]4[C@@]5(C)CC[C@H](O)C(C)(C)[C@@H]5CC[C@@]4(C)[C@]3(C)CC[C@@]12C(=O)O [Reduced Lantadene B] | 1.02 | < 5 | 0.43 | IC50 [10]: 4.24 µmol |

Now from value to molecule, other results behind:

| IC50 [3] [µmol] | SMILES | Activity [1] [%] | IC50 [2] [µmol] | also measured |
| --- | --- | --- | --- | --- |
| 2.8 | C/C=C(\C)C(=O)O[C@@H]1CC(C)(C)C[C@H]2C3=CC[C@@H]4[C@@]5(C)CC[C@H](OC(C)=O)C(C)(C)[C@@H]5CC[C@@]4(C)[C@]3(C)CC[C@@]12C(=O)O | < 5 | 5.42 |  |
| 2.32 | CC(=O)O[C@H]1CC[C@]2(C)[C@H]3CC=C4[C@@H]5CC(C)(C)C[C@@H](OC(=O)C=C(C)C)[C@]5(C(=O)O)CC[C@@]4(C)[C@]3(C)CC[C@H]2C1(C)C | < 5 | 4.9 |  |
| 5.04 | C/C=C(\C)C(=O)O[C@@H]1CC(C)(C)C[C@H]2C3=CC[C@@H]4[C@@]5(C)CC[C@H](OC(=O)c6ccccc6)C(C)(C)[C@@H]5CC[C@@]4(C)[C@]3(C)CC[C@@]12C(=O)O | < 5 | 7.36 |  |
| 4.64 | CC(C)=CC(=O)O[C@@H]1CC(C)(C)C[C@H]2C3=CC[C@@H]4[C@@]5(C)CC[C@H](OC(=O)c6ccccc6)C(C)(C)[C@@H]5CC[C@@]4(C)[C@]3(C)CC[C@@]12C(=O)O | < 5 | 7.2 |  |
| 4.18 | C/C=C(\C)C(=O)O[C@@H]1CC(C)(C)C[C@H]2C3=CC[C@@H]4[C@@]5(C)CC[C@H](OC(=O)c6ccccc6Cl)C(C)(C)[C@@H]5CC[C@@]4(C)[C@]3(C)CC[C@@]12C(=O)O | < 5 | 6.8 |  |
| 3.7 | CC(C)=CC(=O)O[C@@H]1CC(C)(C)C[C@H]2C3=CC[C@@H]4[C@@]5(C)CC[C@H](OC(=O)c6ccccc6Cl)C(C)(C)[C@@H]5CC[C@@]4(C)[C@]3(C)CC[C@@]12C(=O)O | < 5 | 6.52 |  |
| 0.56 | C/C=C(\C)C(=O)O[C@@H]1CC(C)(C)C[C@H]2C3=CC[C@@H]4[C@@]5(C)CC[C@H](OC(=O)/C=C/c6ccccc6)C(C)(C)[C@@H]5CC[C@@]4(C)[C@]3(C)CC[C@@]12C(=O)O | < 5 | 0.12 | remaining at 8 h, 5 mg/ml [4]: 84.7%; remaining at 0.25 h, 5 mg/ml [5]: 74.2%; remaining at 0.5 h, 5 mg/ml [6]: 54.7%; remaining at 12 h, 5 mg/ml [7]: 76.6%; remaining at 2 h, 5 mg/ml [8]: 36.8%; remaining at 2 h, 5 mg/ml [9]: 96.4%; IC50 [10]: 1.2 µmol; remaining at 1 h, 5 mg/ml [11]: 46.8%; remaining at 5 h, 5 mg/ml [12]: 90.7% |
| 0.42 | CC(C)=CC(=O)O[C@@H]1CC(C)(C)C[C@H]2C3=CC[C@@H]4[C@@]5(C)CC[C@H](OC(=O)/C=C/c6ccccc6)C(C)(C)[C@@H]5CC[C@@]4(C)[C@]3(C)CC[C@@]12C(=O)O | < 5 | 0.08 | remaining at 8 h, 5 mg/ml [4]: 87.6%; remaining at 0.25 h, 5 mg/ml [5]: 74.7%; remaining at 0.5 h, 5 mg/ml [6]: 55.5%; remaining at 12 h, 5 mg/ml [7]: 81%; remaining at 2 h, 5 mg/ml [8]: 39.2%; remaining at 2 h, 5 mg/ml [9]: 97.2%; IC50 [10]: 0.94 µmol; remaining at 1 h, 5 mg/ml [11]: 48.1%; remaining at 5 h, 5 mg/ml [12]: 92.5% |
| 2.42 | CC1(C)C[C@@H](OC(=O)/C=C/c2ccccc2)[C@]2(C(=O)O)CC[C@]3(C)C(=CC[C@@H]4[C@@]5(C)CCC(=O)C(C)(C)[C@@H]5CC[C@]43C)[C@@H]2C1 | < 5 | 3.64 |  |
| > 10 | CC(=O)O[C@H]1CC[C@]2(C)[C@H]3CC=C4[C@@H]5CC(C)(C)C[C@@H](OC(C)=O)[C@]5(C(=O)O)CC[C@@]4(C)[C@]3(C)CC[C@H]2C1(C)C | < 5 | > 10 |  |

Reference: ChEMBL document CHEMBL3112453, “Novel lung adenocarcinoma and nuclear factor-kappa B (NF-κB) inhibitors: synthesis and evaluation of lantadene congeners” (Eur J Med Chem, 2014)
